# Screens: PubChem BioAssay, Broad Institute
# An excerpt weighted towards active compounds, which were near 3.1% of everything screened.
# miR122 inh: miR-122 inhibition in Huh7 cells; Huh7 miR-122 Renilla luciferase sensor, 48 h; neutral wells = 0, positive control = 100; activation (reporter increase), % at 12.5 µM; actives 0.3% (n = 340,000);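 active means mean replicate activation score at least 90 and every replicate individually at or above 90; inconclusive means only one of the two criteria met; inactive means neither criterion met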;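 further: higher luciferase means less miR-122 activity so hits act as miR-122 inhibitors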
# Cneo AK release: Cryptococcus neoformans lysis via adenylate kinase release. actives 0.2% (n = 360,000). AID 651654. lysis activity, % at 15 µM. C. neoformans lysis, adenylate kinase release luminescence, 4 h; normalised: neutral wells 0, clomiphene wells 100;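 active means mean lysis activity across replicates of at least 80%, whatever share of replicates individually reach that level; inactive means mean lysis activity below 80%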
#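 Assay system: log-phase C. neoformans yeast / Quantity: yeast cell density of 5 × 10^6 cells/mL / Medium: fresh YPD growth medium / Compound: single dose / Timing: static 4 h at 37 °C with compound, 1 h detection / Measured by: adenylate kinase release luminescence / Read-out: lysis from increased AK signal / Benchmarks: Clomiphene as positive lysis control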
# DENV2 CPE: protects cells from dengue virus 2 cytopathic effect; DENV2-infected cells, cytopathic effect rescue, plate reader; CPE inhibition, % at 9.99 µM; actives 1.7% (n = 350,000); AID 651640; in the data active means CPE inhibition above about 20%, passing the limit was not always enough; inconclusive means no clear call, values can overlap the other calls; tested in BHK-21 cells;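 further: 0% = median of neutral control wells and 100% = median of positive control wells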
# E-sel inducer: E-selectin induction on HUVECs; AID 686992; P16581; activation, % at 7.58 µM; HUVEC E-selectin immunofluorescence imaging; normalized: neutral wells 0, TNF-alpha wells 100; actives 0.37% (n = 260,000);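 active means mean E-selectin-positive cell signal at least 10% of the positive control, reached in at least 60% of replicates, without over 20% cell loss; inconclusive means no rule given, readout overlaps actives, possibly toxicity-flagged; inactive means the rest, including those meeting only one limit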
# Target sequence (P16581 whole entry, looked up): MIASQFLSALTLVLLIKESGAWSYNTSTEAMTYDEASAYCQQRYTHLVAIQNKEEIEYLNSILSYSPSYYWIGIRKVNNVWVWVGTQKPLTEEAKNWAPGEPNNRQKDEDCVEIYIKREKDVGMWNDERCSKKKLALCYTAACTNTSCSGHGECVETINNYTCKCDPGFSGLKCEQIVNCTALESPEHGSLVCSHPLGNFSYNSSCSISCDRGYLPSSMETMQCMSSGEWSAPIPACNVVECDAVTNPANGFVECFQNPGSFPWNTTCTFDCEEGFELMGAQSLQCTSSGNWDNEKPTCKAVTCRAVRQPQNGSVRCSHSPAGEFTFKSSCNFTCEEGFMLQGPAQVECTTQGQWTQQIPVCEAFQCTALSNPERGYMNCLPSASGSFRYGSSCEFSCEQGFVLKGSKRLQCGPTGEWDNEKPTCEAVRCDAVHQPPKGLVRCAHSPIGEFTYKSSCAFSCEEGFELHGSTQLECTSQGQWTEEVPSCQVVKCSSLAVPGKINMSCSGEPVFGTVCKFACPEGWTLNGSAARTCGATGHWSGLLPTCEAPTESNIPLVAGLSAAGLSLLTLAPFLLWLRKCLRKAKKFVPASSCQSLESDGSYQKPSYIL
#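 Read-out: % PE-positive cells | Test system: HUVEC | Doses: One compound dose added by pin transfer | Buffer or medium: EGM-2 over gelatin coat | Signal: Immunofluorescence imaging | Benchmarks: TNF-alpha, DMSO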
# Ecoli rRNA inh: selective bacterial rRNA inhibition in E. coli; E. coli WT GFP vs humanized-ribosome RFP mutants, fluorescence, 24 h; active compounds read low; DMSO median 0, no signal -100; GFP signal change (wild-type ribosome), % (test concentration not listed); actives 1.6% (n = 350,000);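 active means significant combined selectivity score with lowered wild-type GFP, culture density cut under 30%, mutant RFP and density less affected; inactive means any of these conditions unmet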
# Numbers without * were called inactive; u = inconclusive; x = not tested or not shown; ! = a repeat was not active; [ ] = dose if it differs, or a comment.
SMILES,miR122 inh,Cneo AK release,DENV2 CPE,E-sel inducer,Ecoli rRNA inh
C[C@@H]1CN([C@@H](C)CO)C(=O)Cc2cc(NC(=O)Nc3ccc(F)cc3)ccc2O[C@H]1CN(C)S(=O)(=O)c1ccc(Cl)cc1,-11[16.7 µM],-3,0,-14,-2
CCCNC(=O)[C@H]1[C@H](CO)[C@H]2Cn3c(ccc(-c4ccccc4F)c3=O)[C@@H]1N2CCC,-4[16.7 µM],x,x,0,1
C[C@H](CO)N1C[C@H](C)[C@@H](CN(C)C(=O)C2CCCCC2)OCCCC[C@H](C)Oc2ccc(NC(=O)Nc3ccc4c(c3)OCO4)cc2C1=O,-7[16.7 µM],-1,-8,0,1
Cc1ccccc1C(=O)N1CCC(C(=O)NN2C(=O)NC3(CCC(C)CC3)C2=O)CC1 (centres undefined),1,0,-5,x,x
O=[N+]([O-])c1cccc(N=NNc2cccc([N+](=O)[O-])c2)c1,x,-2,-6,-1,-27*
CCOC(=O)C1(CC2CCCCO2)CCN(C(=O)Nc2ccc(C(=O)OC)cc2)CC1 (centres undefined),5,0,-3,1,-19*
CO[C@@H]1CN(C)C(=O)c2ccc(NC(=O)Nc3cccc(F)c3)cc2OC[C@H](C)N(C(C)=O)C[C@@H]1C,x,-2,17,0,-4
C[C@@H]1CCCCO[C@H](CN(C)C(=O)Nc2ccc(F)cc2)[C@H](C)CN([C@H](C)CO)C(=O)c2cc(NS(=O)(=O)c3ccccc3)ccc2O1,-7[16.7 µM],-8,2,0,1
CCC(=O)Nc1ccc2c(c1)OC[C@H](C)N(C(=O)c1ccccn1)C[C@@H](C)[C@@H](OC)CN(C)C2=O,1[16.7 µM],-1,-8,0,1
O=C(CN1c2ccccc2Sc2ccccc21)N/N=C/c1ccccc1,0,0,-4,0,0
O=C(O)c1ccccc1C(=O)Nc1ccc(Oc2ccccc2)cc1,-11,1,-3,0,1
C/C(CC(=O)Nc1ccccn1)=N\NC(=O)c1ccccc1O,262*,0,-5,1,-18
Cc1ccc(S(=O)(=O)NC23CC4CC(CC(C4)C2)C3)cc1,106*,1,6,0,-52
C[C@@H]1CN([C@H](C)CO)C(=O)c2cc(NC(=O)NC3CCCCC3)ccc2O[C@@H]1CN(C)C(=O)Nc1ccccc1,3[16.7 µM],-5,-3,2,0
Nc1nc(NCc2ccccc2)nc(NCc2ccccc2)c1[N+](=O)[O-],0,3,x,x,x
O=C(NCCCn1ccnc1)c1cccc(S(=O)(=O)Nc2ccc(Br)cc2)c1,72,5,1,0,-14
C[C@@H]1CN([C@H](C)CO)C(=O)c2cc(NC(=O)C3CCCCC3)ccc2O[C@@H]1CN(C)S(C)(=O)=O,-2[16.7 µM],0,24*,2,5
Cc1cc(Sc2nnc(N)s2)c2ccccc2n1,2,x,-2,0,7
O=C(NCCc1ccccc1)c1[nH]c(C(F)(F)F)nc1-c1ccccc1,-4,-1,-7,0,0
C[C@@H]1CCCCO[C@@H](CN(C)S(=O)(=O)c2cn(C)cn2)[C@@H](C)CN([C@H](C)CO)C(=O)c2cc(NS(=O)(=O)c3cccs3)ccc2O1,7[16.7 µM],0,30*,0,-1
CCCN(C)C[C@H]1Oc2cc(C3=CCCC3)ccc2S(=O)(=O)N([C@@H](C)CO)C[C@@H]1C,15[16.7 µM],x,x,0,-2
COc1ccc(C(NC(=O)C2CCN(CCOc3ccc(Cl)cc3Cl)CC2)c2ccccc2C)cn1 (centres undefined),-9,6,-9,0,-29*
Cc1nc2nc(-c3ccccc3)cn2nc1C,-6,-4,20,x,-26*
C/C=C/c1ccc([C@@H]2[C@@H](CNC(=O)C3CC3)N(C(=O)CC)[C@H]2CO)cc1,54[16.7 µM],93*,26*,0,-3
CCCC1NC(=O)c2cc3ccccc3cc2-n2c1nc1ccc(F)cc1c2=O (centres undefined),-3,0,67*,0,-2
SMILES,miR122 inh,Cneo AK release,DENV2 CPE,E-sel inducer,Ecoli rRNA inh
COc1cc(C)c(C(C)C)cc1S(=O)(=O)N1CCN(C)CC1,149*,0,x,x,x
N#C/C(=C\c1ccc(O)cc1)c1nc2ccccc2o1,x,-6,2,2,-35*
C[C@H](CO)N1C[C@H](C)[C@@H](CN(C)C(=O)Nc2ccc(F)cc2)Oc2ncc(-c3ccc(F)cc3)cc2C1=O,9,-1,24*!,0,4
CN1c2ccc(-c3ccccc3F)cc2[C@H]2[C@H](CCN2C(=O)c2cccc(F)c2)[C@H]1CO,60[16.7 µM],-11,14,0,-11
CC=Cc1ccc2n(c1=O)C[C@@H]1[C@@H](CO)[C@H](C(=O)NC3CCC3)N(CCC)[C@H]21 (mixture of isomers),x,x,2,0,-2
O=C1CCC/C=C/C[C@H](CC(=O)N(CCO)Cc2ccccc2)C(=O)N[C@@H](Cc2ccccc2)CO1,-5,0,25*,0,8
O=C(C(=O)N1CCC(CNS(=O)(=O)c2ccc(F)c(F)c2)CC1)c1cc2ccccc2o1,x,x,-4,0,-12*
Cc1ccc(N/N=C(\C#N)C(N)=S)cc1C,x,x,-5,6,-33*
Cc1oc2c(C)c3oc(=O)c(CCC(=O)NCCCN4CCOCC4)c(C)c3cc2c1C,-5,6,u,x,-5
O=C(CN1C(=O)c2ccccc2C1=O)Nc1cccc(Cl)c1,-2,1,6,0,11
CC(C)NC(=O)N(C)C[C@@H]1Oc2ncc(-c3cccc(C#N)c3)cc2C(=O)N([C@@H](C)CO)C[C@@H]1C,x,x,x,x,-1
CC(Sc1nc2ccccc2n1C)C(=O)Nc1ccc(N2CCOCC2)cc1 (centres undefined),x,x,-2,x,-23*
C[C@@H]1CN([C@H](C)CO)C(=O)Cc2cc(NC(=O)Nc3ccc(F)cc3)ccc2O[C@@H]1CN(C)Cc1ccncc1,-2[16.7 µM],1,1,44*,-10
Cc1noc(C)c1NC(=O)N(C)C[C@H]1Oc2c(NC(=O)CCCCCC(=O)Nc3ccccc3N)cccc2C(=O)N([C@@H](C)CO)C[C@H]1C,x,x,10,0,3
O=C(C[C@@H]1C[C@H]2c3cc(NC(=O)Nc4ccccc4)ccc3O[C@H]2[C@@H](CO)O1)NCc1ccncc1,-1[16.7 µM],2,-4,0,0
Cc1cc(Sc2nnc(/N=C/N(C)C)s2)c2ccccc2n1,-4,-4,-6,0,-20*
CCOc1ccc2nc(NC(=O)CN3CCN(CC)CC3)sc2c1,1,10,44*,x,-3
CC(C)(C)c1ccc(S(=O)(=O)Nc2ccc3c(c2)COC3=O)cc1,37,3,-5,x,3
C[C@@H]1CN([C@H](C)CO)C(=O)c2cc(NC(=O)Nc3cccc4ccccc34)ccc2O[C@@H]1CN(C)C(=O)Nc1ccccc1,u,103*,u,1,1
CNc1ccccc1C(C)(C)c1cc(-c2cccc(Br)c2)no1,-2,-3,6,84*,-22
C[C@@H]1CN([C@@H](C)CO)C(=O)c2c(c3ccccc3n2C)-c2ccccc2CO[C@H]1CN(C)Cc1cccc2c1OCCCO2,x,x,21*,1,0
